Bioassay records (PubChem)
Most compounds without a hit are left out; they make up all but 2% or so of the library.
ARFGAP1 inh: inhibits rat ARF GTPase activating protein 1; Arfgap1-stimulated ARF1 GTP hydrolysis, GDP FP detection; Q62848; hit rate 0.26% among 360,000; AID 651572; inhibition, % at 16.5 µM;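 active = inhibition above a per-plate limit, mean inhibition of low control wells plus 3 SD, cut at about 25% in these data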;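 also: 0% = DMSO wells with enzyme and 100% = wells lacking Arfgap1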
Target sequence (Q62848 1-136 limits assumed): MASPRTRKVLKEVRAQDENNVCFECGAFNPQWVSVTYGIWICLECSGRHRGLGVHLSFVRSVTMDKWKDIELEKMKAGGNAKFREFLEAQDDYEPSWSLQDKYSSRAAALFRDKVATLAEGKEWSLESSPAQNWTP
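Assay system: Rat Arfgap1 GAP domain (His6, aa 1-136), purified enzyme | Buffer or medium: HEPES 25 mM pH 7.5, NaCl 150 mM, MgCl2, DTT | Schedule: GTP hydrolysis reaction 2 h at 25 °C | Signal: FP of antibody-bound GDP Alexa 633 tracer, ex 620/em 688 nm | Measure: Percent inhibition of Arfgap1-stimulated GTP hydrolysis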
LEDGF integ inh: blocks HIV-1 LEDGF/p75-dependent DNA integration. AID 743269. hit rate 0.64% among 370,000. inhibition, % at 3.7 µM. TR-FRET IN-LEDGF/p75 DNA integration, Eu/Cy5;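 active = inhibition above the screen-wide mean plus 3 SD, cut at about 13% in these data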;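 also: signal is the Cy5 over europium emission ratio at 671 and 618 nm; 0% = plate median of compound wells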
TCR CD3 inh: human TCR-CD3 binding inhibition; hit rate 0.37% among 360,000; AID 651800; inhibition, % at 9.4 µM; TAMRA-labeled TCR probe fluorescence, biochemical; in the data active = inhibition above about 19%;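 also: recombinant mutant TCR 2C K166C tagged with TAMRA read by polarization; 0% = receptor in buffer alone and 100% = receptor with positive control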
UHRF1 binding: blocks human UHRF1 binding to methylated DNA. Q96T88. UHRF1 binding to methylated oligo, TR-FRET. inhibition, % at 4.4 µM. hit rate 0.75% among 370,000. AID 687016; in the data active = inhibition above about 21%;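 also: UHRF1 SRA domain binding a hemimethylated CpG hairpin DNA probe; 0% = median of test compound wells and 100% = reference inhibitor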
ASAP1 inh: blocks human ASAP1-stimulated Arf1 GTP hydrolysis | inhibition, % at 16.5 µM | hit rate 0.19% among 360,000 | Q9ULH1 | AID 624377 | GDP FP detection; in the data active = inhibition above about 25%;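 also: 0% = vehicle with enzyme and substrate and 100% = no enzyme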
MBD2 inh: inhibitors of human MBD2 binding to methylated oligonucleotide. inhibition, % at 4.4 µM. AID 686964. TR-FRET. Q9UBB5. hit rate 0.31% among 370,000; in the data active = inhibition above about 13%
Target sequence (Q9UBB5 whole entry, looked up): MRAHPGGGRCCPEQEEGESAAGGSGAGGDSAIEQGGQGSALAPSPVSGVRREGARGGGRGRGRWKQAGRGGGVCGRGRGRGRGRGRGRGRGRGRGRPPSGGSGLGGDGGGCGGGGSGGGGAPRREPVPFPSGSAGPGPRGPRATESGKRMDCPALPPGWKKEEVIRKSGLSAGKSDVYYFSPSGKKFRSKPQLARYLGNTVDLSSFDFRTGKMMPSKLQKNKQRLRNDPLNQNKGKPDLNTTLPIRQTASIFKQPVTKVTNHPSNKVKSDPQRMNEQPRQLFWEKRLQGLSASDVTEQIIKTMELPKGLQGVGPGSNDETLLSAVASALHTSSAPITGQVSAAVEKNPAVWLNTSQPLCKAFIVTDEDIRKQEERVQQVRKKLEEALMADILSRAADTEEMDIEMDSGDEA
ASAP1 inh confirm: confirmation of human ASAP1 inhibitors. shares compounds with ASAP1 inh. ASAP1-stimulated Arf1 GTPase, GDP fluorescence polarization. inhibition, % at 16.5 µM. hit rate 37% among 620. AID 624431;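 active = mean inhibition over triplicates exceeds the hit threshold derived for the earlier primary screening run, cut at about 25% in these data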
Numbers without * were called inactive; . = no result shown.

SMILES	ARFGAP1 inh	LEDGF integ inh	TCR CD3 inh	UHRF1 binding	ASAP1 inh	MBD2 inh	ASAP1 inh confirm
C[C@H](CCC(=O)OCc1cn(CC(=O)c2ccc(O)cc2)nn1)C1CC[C@H]2[C@@H]3CC[C@@H]4C[C@H](O)CC[C@]4(C)[C@H]3C[C@H](O)[C@]12C (some centres not stated)	24.3	-0.5	3.1	0.1	28.9*	-3.7	16.8
O=C(Cc1ccccc1)O/N=C1\CCCc2ccccc21	-3.6	4.3	3.6	7.9	26.1*	3.4	8.0
Cc1ccc(CSc2nnc(-c3cc(-c4ccc(C)cc4)n[nH]3)n2N)cc1	.	0.0	.	-4.7	.	4.0	.
COC(=O)[C@H]1C[C@@]2(N3CCCCC3)c3ccccc3N[C@H]2N1S(=O)(=O)c1ccc([N+](=O)[O-])cc1	.	2.1	.	-3.5	.	-4.6	.
Cc1nnc(SCC(=O)NCc2cccs2)n1-c1ccccc1	-6.8	2.1	2.9	-0.4	8.1	5.2	.
Cn1c(SCC(=O)c2c(N)n(C)c(=O)n(C)c2=O)nnc1-c1ccccc1	9.7	1.2	4.3	1.9	-7.7	3.1	.
Cc1cc(/C=N/NC(=O)Cn2c3ccccc3c(=O)c3ccccc32)c(C)n1-c1ccccc1	19.5	0.7	10.7	-7.2	24.9*	-8.5	7.1
CN(C(=O)COC(=O)/C=C/c1cccc([N+](=O)[O-])c1)C1CCS(=O)(=O)C1 (configuration not stated)	-10.0	1.2	-13.2	-1.3	1.5	-7.2	.
Cc1nn(-c2ccccc2)c(N2CCCC2)c1/C=N/NC(=S)Nc1ccc(F)cc1	1.2	4.4	-5.1	-0.8	27.0*	0.3	7.9
CCCCNC(=O)C1CCCN1C(=O)Nc1cc(C)cc(C)c1 (configuration not stated)	.	0.6	.	-1.9	.	-0.6	.
N/C(=N\N=C\c1ccnc2ccccc12)SC1CC(=O)N(c2ccc(Br)cc2)C1=O (configuration not stated)	10.8	1.6	7.8	-0.2	60.9*	1.1	87.5*
COc1nccc(Nc2ccccc2)c1C#N	1.0	-2.1	-7.2	4.5	28.4*	-5.8	5.3
COc1ccc(-n2c3nc4ccccc4nc3c3c(=N)oc(C)nc32)cc1	11.8	2.1	4.8	-6.0	29.6*	-3.2	9.7
CCC(Sc1nc(N)cc(=O)[nH]1)C(=O)Nc1cc(C)on1 (configuration not stated)	-3.4	2.9	2.1	0.0	1.5	-3.5	.
Cc1ncc(CO)c(/C=N/Nc2cccc(Cl)n2)c1O	-0.4	-3.1	0.4	-10.4	-4.8	0.2	.
COc1ccc2oc(C(=O)N(Cc3ccco3)Cc3cccs3)c(C)c2c1	1.1	1.7	5.1	1.9	-11.4	0.4	.
O=C(c1cccc(Cl)c1)N1CCN(CCCc2ccccc2)CC1	0.3	1.2	-0.1	0.2	-6.7	2.4	.
CC(C(=O)Nc1ccc(C#N)cc1)N1CCN(C(=O)C2CC2)CC1 (configuration not stated)	-5.7	1.8	0.6	-1.3	-2.6	1.5	.
C=CCN(CC=C)CCOc1cc(C)ccc1[N+](=O)[O-]	-7.8	-2.7	1.6	1.1	24.9*	2.5	0.1
CCN(CC)C(=O)CC(c1cc(OC)c(OC)c(OC)c1)c1c(OC)cc(OC)c2c(-c3ccccc3)cc(=O)oc12 (configuration not stated)	-15.2	0.7	2.0	6.4	-7.1	3.1	.
COc1ccccc1Nc1nc(N)nc(CN2CCN(c3ccccc3F)CC2)n1	10.0	4.6	-2.9	-0.4	-2.4	4.2	.
CCCC1=NN(C(=O)Cc2ccc(OC)cc2)C(O)(C(F)(F)F)C1 (configuration not stated)	3.7	4.4	-6.1	3.8	-5.5	-1.7	.
O=C(COc1ccc(/C=N/NC(=O)c2cc3ccccc3o2)cc1Br)Nc1ccccc1	16.8	-0.3	-0.9	0.9	75.5*	4.5	83.7*
CCOc1ccc(-n2c(SCC(=O)Nc3cccc4ccccc34)nnc2-c2ccncc2)cc1	.	-1.3	.	-1.6	.	0.3	.
CC(C)(C)c1ccc(C(=O)NCCCNC(=O)c2ccccn2)cc1	3.7	-7.2	-2.9	4.8	6.2	7.0	.
SMILES	ARFGAP1 inh	LEDGF integ inh	TCR CD3 inh	UHRF1 binding	ASAP1 inh	MBD2 inh	ASAP1 inh confirm
CC1CCCCN1C(=O)COC(=O)c1cc([N+](=O)[O-])ccc1N1CCOCC1 (configuration not stated)	2.8	-5.0	7.7	-2.7	29.4*	-6.7	3.8
COc1ccc(C(CNC(=O)COc2ccc(Cl)cc2C)N2CCCCC2)cc1 (configuration not stated)	5.7	2.4	6.5	-1.2	-7.3	1.6	.
C[C@@H]1CN([C@H](C)CO)C(=O)CCCn2cc(nn2)CO[C@H]1CN(C)C(=O)Nc1ccccc1C(F)(F)F	1.4	3.5	-2.0	0.6	0.3	-3.1	.
Cc1noc(C)c1COc1ccc(C(=O)OCC(=O)NCc2ccccc2Cl)cc1	8.2	0.7	3.5	-2.7	28.2*	4.7	2.3
Cc1ccc(Oc2nc(CN3CCOCC3)nc3sc4c(c23)CCC(C)C4)cc1C (configuration not stated)	-12.4	3.1	3.8	-5.5	-10.7	0.0	.
Cn1c(N)c(C(=O)COC(=O)CCc2nc3ccccc3s2)c(=O)n(C)c1=O	3.8	4.9	-2.5	0.6	31.3*	1.8	3.2
O=C(c1ccco1)[C@@H]1[C@@H]2C(=O)N(c3ccc(F)cc3)C(=O)[C@@H]2C2c3ccccc3C=CN21 (some centres not stated)	5.4	11.0	-1.2	-9.6	25.5*	-5.2	9.4
COc1ccc(-c2noc(CCC(=O)Nc3cccc(C(=O)NC4CC4)c3)n2)cc1OC	-1.4	-1.3	-5.6	1.0	-11.6	1.9	.
Cc1ccc(Nc2nc(NCCO)c3ccccc3n2)cc1C	18.1	2.9	-3.4	1.2	28.4*	-6.2	6.2
C=CCN(c1ccccc1OC)S(=O)(=O)c1cccc(C(=O)OCC(=O)N2CCOCC2)c1	-3.9	-7.1	0.1	3.5	76.5*	5.0	6.0
O=C(Nc1cccc(CNCCc2c[nH]c3ccccc23)c1)c1ccccc1Cl	2.9	1.6	-1.8	-0.6	28.7*	-1.2	6.9
CC(C)C(Cl)=NOC(=O)Nc1ccc(S(N)(=O)=O)cc1	-2.2	3.0	5.3	0.5	2.5	-3.3	.
Nc1ccc2nc(-c3ccc(-c4nc5ccc(N)cc5[nH]4)cc3)[nH]c2c1	24.3	-1.3	-13.3	4.1	2.3	12.0	.
Cc1c(C(=O)N(C)C)c2cc(Cl)ccc2n1O	-9.0	1.2	0.3	-3.5	0.6	0.4	.
CCc1ccc(OCC(=O)N2CCc3ccccc32)cc1	-15.5	-3.3	0.5	0.2	25.7*	-3.3	10.0
Cc1ccc(C(=O)O/N=C/c2c(C)nn(C)c2Cl)cc1	3.9	-0.1	-2.9	-1.9	26.6*	7.8	0.1
Cc1ccc(S(=O)(=O)N2CCC(C(N)=O)CC2)cc1[N+](=O)[O-]	4.1	1.0	0.6	5.3	2.4	2.3	.
Cc1noc(C)c1COc1cccc(C(=O)OCC(=O)NC(=O)c2ccc(OC(F)F)cc2)c1	18.2	-1.4	5.0	1.3	29.7*	-2.2	23.9
O=C(COc1c(F)c(F)c(C(F)(F)F)c(F)c1F)Nc1ccc(N2CCOCC2)c(Cl)c1	6.1	-5.3	-1.7	-0.3	25.0*	3.1	7.2
